Assay results reported in ChEMBL document CHEMBL1125210, “Benzylated 1,2,3-triazoles as anticoccidiostats” (J Med Chem, 1991).
One block for each compound: values may come before it.

Tests used:
Gallus gallus [1] = species on record: Gallus gallus; assay: The compound was tested for anti-coccidial activity in chicken against Eimeria tenella; format: organism-based; settings: in vivo
Outline: (§1)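 Test article mixed into the feed at the stated rates and given to 3-day-old chicks infected with […]. Each Eimeria species was inoculated separately. Activity was scored as percent suppression of oocyst output relative to infected, unmedicated controls. Toxicity was judged from average weight gain relative to uninfected controls.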

Gallus gallus [2] = species on record: Gallus gallus; assay: The compound was tested for anti-coccidial activity in chicken against Eimeria acervulina; format: organism-based; settings: in vivo
Outline: (§2)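 3-Day-old chicks infected separately with E. tenella or E. acervulina; test compound given mixed in the feed at the stated rates. Activity was scored as percent suppression of oocyst production versus infected, unmedicated controls. Toxicity was judged from average weight gain relative to uninfected controls.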

Gallus gallus [3] = species on record: Gallus gallus; assay: The compound was tested for anti-coccidial activity in chicken against Eimeria necatrix (Aquet) measured at dose 7.5 (ppm in diet); format: functional
Gallus gallus [4] = species on record: Gallus gallus; assay: The compound was tested for anti-coccidial activity in chicken against Eimeria praecox (DP-785) measured at dose 15 (ppm in diet); format: functional
Gallus gallus [5] = species on record: Gallus gallus; assay: The compound was tested for anti-coccidial activity in chicken against Eimeria praecox (DP-785) measured at dose 30 (ppm in diet); format: functional
Gallus gallus [6] = species on record: Gallus gallus; assay: The compound was tested for anti-coccidial activity in chicken against Eimeria praecox (DP-785) measured at dose 45 (ppm in diet); format: functional
Eimeria acervulina = assay: Anticoccidial activity in chicken against Eimeria acervulina.; format: functional; set-up: Reduction: concentration or dose not given beside the values; outline: as §2
Gallus gallus [7] = species on record: Gallus gallus; assay: The compound was tested for anti-coccidial activity in chicken against Eimeria acervulina (DP-761) measured at dose 60 (ppm in diet); format: functional
Gallus gallus [8] = species on record: Gallus gallus; assay: The compound was tested for anti-coccidial activity in chicken against Eimeria acervulina (DP-761) measured at dose 7.5 (ppm in diet); format: functional
Gallus gallus [9] = species on record: Gallus gallus; assay: The compound was tested for anti-coccidial activity in chicken against Eimeria brunetti (FS-103) measured at dose 15 (ppm in diet); format: functional
Gallus gallus [10] = species on record: Gallus gallus; assay: The compound was tested for anti-coccidial activity in chicken against Eimeria brunetti (FS-103) measured at dose 30 (ppm in diet); format: functional
Gallus gallus [11] = species on record: Gallus gallus; assay: The compound was tested for anti-coccidial activity in chicken against Eimeria brunetti (FS-103) measured at dose 45 (ppm in diet); format: functional
Gallus gallus [12] = species on record: Gallus gallus; assay: The compound was tested for anti-coccidial activity in chicken against Eimeria brunetti (FS-103) measured at dose 60 (ppm in diet); format: functional
Gallus gallus [13] = species on record: Gallus gallus; assay: The compound was tested for anti-coccidial activity in chicken against Eimeria brunetti (FS-103) measured at dose 7.5 (ppm in diet); format: functional
Gallus gallus [14] = species on record: Gallus gallus; assay: The compound was tested for anti-coccidial activity in chicken against Eimeria maxima (DP-776) measured at dose 30 (ppm in diet); format: functional
Gallus gallus [15] = species on record: Gallus gallus; assay: The compound was tested for anti-coccidial activity in chicken against Eimeria maxima (DP-776) measured at dose 45 (ppm in diet); format: functional
Gallus gallus [16] = species on record: Gallus gallus; assay: The compound was tested for anti-coccidial activity in chicken against Eimeria maxima (DP-776) measured at dose 60 (ppm in diet); format: functional
Gallus gallus [17] = species on record: Gallus gallus; assay: The compound was tested for anti-coccidial activity in chicken against Eimeria maxima (DP-776) measured at dose 7.5 (ppm in diet); format: functional
Gallus gallus [18] = species on record: Gallus gallus; assay: The compound was tested for anti-coccidial activity in chicken against Eimeria praecox (DP-785) measured at dose 60 (ppm in diet); format: functional
Gallus gallus [19] = species on record: Gallus gallus; assay: The compound was tested for anti-coccidial activity in chicken against Eimeria praecox (DP-785) measured at dose 7.5 (ppm in diet); format: functional
Eimeria tenella = assay: Anticoccidial activity in chicken against E. tenella; format: functional; set-up: Reduction: concentration or dose not given beside the values; outline: as §2
Gallus gallus [20] = species on record: Gallus gallus; assay: The compound was tested for anti-coccidial activity in chicken against Eimeria tenella (DP-761) measured at dose 15 (ppm in diet); format: functional; outline: as §1
Gallus gallus [21] = species on record: Gallus gallus; assay: The compound was tested for anti-coccidial activity in chicken against Eimeria acervulina (DP-761) measured at dose 15 (ppm in diet); format: functional
Gallus gallus [22] = species on record: Gallus gallus; assay: The compound was tested for anti-coccidial activity in chicken against Eimeria acervulina (DP-761) measured at dose 30 (ppm in diet); format: functional
Gallus gallus [23] = species on record: Gallus gallus; assay: The compound was tested for anti-coccidial activity in chicken against Eimeria acervulina (DP-761) measured at dose 45 (ppm in diet); format: functional
Gallus gallus [24] = species on record: Gallus gallus; assay: The compound was tested for anti-coccidial activity in chicken against Eimeria necatrix (Aquet) measured at dose 15 (ppm in diet); format: functional
Gallus gallus [25] = species on record: Gallus gallus; assay: The compound was tested for anti-coccidial activity in chicken against Eimeria necatrix (Aquet) measured at dose 30 (ppm in diet); format: functional
Gallus gallus [26] = species on record: Gallus gallus; assay: The compound was tested for anti-coccidial activity in chicken against Eimeria necatrix (Aquet) measured at dose 45 (ppm in diet); format: functional
Gallus gallus [27] = species on record: Gallus gallus; assay: The compound was tested for anti-coccidial activity in chicken against Eimeria tenella (DP-761) measured at dose 30 (ppm in diet); format: functional; outline: as §1
Gallus gallus [28] = species on record: Gallus gallus; assay: The compound was tested for anti-coccidial activity in chicken against Eimeria tenella (DP-761) measured at dose 45 (ppm in diet); format: functional; outline: as §1
Gallus gallus [29] = species on record: Gallus gallus; assay: The compound was tested for anti-coccidial activity in chicken against Eimeria tenella (DP-761) measured at dose 60 (ppm in diet); format: functional; outline: as §1
Gallus gallus [30] = species on record: Gallus gallus; assay: The compound was tested for anti-coccidial activity in chicken against Eimeria tenella (DP-761) measured at dose 7.5 (ppm in diet); format: functional; outline: as §1
Gallus gallus [31] = species on record: Gallus gallus; assay: The compound was tested for anti-coccidial activity in chicken against Eimeria necatrix (Aquet) measured at dose 60 (ppm in diet); format: functional
Gallus gallus [32] = species on record: Gallus gallus; assay: The compound was tested for anti-coccidial activity in chicken against Eimeria maxima (DP-776) measured at dose 15 (ppm in diet); format: functional
Gallus gallus [33] = species on record: Gallus gallus; assay: The compound was tested for anti-coccidial activity in chicken against Eimeria praecox (DP-785) measured at dose 121 (ppm in diet); format: functional
Gallus gallus [34] = species on record: Gallus gallus; assay: The compound was tested for anti-coccidial activity in chicken against Eimeria acervulina (DP-761) measured at dose 121 (ppm in diet); format: functional
Gallus gallus [35] = species on record: Gallus gallus; assay: The compound was tested for anti-coccidial activity in chicken against Eimeria brunetti (FS-103) measured at dose 121 (ppm in diet); format: functional
Gallus gallus [36] = species on record: Gallus gallus; assay: The compound was tested for anti-coccidial activity in chicken against Eimeria hagani (DP-786) measured at dose 121 (ppm in diet); format: functional
Gallus gallus [37] = species on record: Gallus gallus; assay: The compound was tested for anti-coccidial activity in chicken against Eimeria maxima (DP-776) measured at dose 121 (ppm in diet); format: functional
Gallus gallus [38] = species on record: Gallus gallus; assay: The compound was tested for anti-coccidial activity in chicken against Eimeria mitis (LS-84) measured at dose 121 (ppm in diet); format: functional
Gallus gallus [39] = species on record: Gallus gallus; assay: The compound was tested for anti-coccidial activity in chicken against Eimeria tenella (DP-761) measured at dose 121 (ppm in diet); format: functional; outline: as §1

- minimum effective dose (Gallus gallus [1]): > 500 ppm
- minimum effective dose (Gallus gallus [2]): > 500 ppm
Structure (SMILES): NC(=O)c1c(N)nnn1Cc1cc(Cl)c(C(=O)c2ccc(Cl)cc2)c(Cl)c1

Structure (SMILES): NC(=O)c1nnn(Cc2cc(Cl)c(C(=O)c3ccc(Cl)cc3)c(Cl)c2)c1N [CARBOXYAMIDOTRIAZOLE]
- Reduction (Gallus gallus [3]): 12%
- Reduction (Gallus gallus [4]): 98%
- Reduction (Gallus gallus [5]): 100%
- Reduction (Gallus gallus [6]): 100%
- Reduction (Eimeria acervulina): 90%
- Reduction (Gallus gallus [7]): 99.9%
- Reduction (Gallus gallus [8]): 21%
- Reduction (Gallus gallus [9]): 95%
- Reduction (Gallus gallus [10]): 100%
- Reduction (Gallus gallus [11]): 100%
- Reduction (Gallus gallus [12]): 100%
- Reduction (Gallus gallus [13]): 58%
- Reduction (Gallus gallus [14]): 99.9%
- Reduction (Gallus gallus [15]): 99.9%
- Reduction (Gallus gallus [16]): 99.9%
- Reduction (Gallus gallus [17]): 99.9%
- Reduction (Gallus gallus [18]): 100%
- Reduction (Gallus gallus [19]): 72%
- Reduction (Eimeria tenella): 80%
- Reduction (Gallus gallus [20]): 83%
- Reduction (Gallus gallus [21]): 98%
- Reduction (Gallus gallus [22]): 99.9%
- Reduction (Gallus gallus [23]): 99.9%
- Reduction (Gallus gallus [24]): 88%
- Reduction (Gallus gallus [25]): 100%
- Reduction (Gallus gallus [26]): 100%
- Reduction (Gallus gallus [27]): 98%
- Reduction (Gallus gallus [28]): 99.9%
- Reduction (Gallus gallus [29]): 99.9%
- Reduction (Gallus gallus [30]): 60%
- Reduction (Gallus gallus [31]): 100%
- Reduction (Gallus gallus [32]): 99.9%

Structure (SMILES): CC[C@@]1([C@@H]2O[C@@H]([C@H]3O[C@@](O)(CO)[C@H](C)C[C@@H]3C)C[C@@H]2C)CC[C@H]([C@]2(C)CC[C@]3(C[C@H](O)[C@@H](C)[C@@H]([C@@H](C)[C@@H](OC)[C@H](C)C(=O)O)O3)O2)O1 [MONENSIN]
- Reduction (Gallus gallus [33]): 19%
- Reduction (Eimeria acervulina): 80%
- Reduction (Gallus gallus [34]): 4%
- Reduction (Gallus gallus [35]): 100%
- Reduction (Gallus gallus [36]): 19%
- Reduction (Gallus gallus [37]): 73%
- Reduction (Gallus gallus [38]): 72%
- Reduction (Eimeria tenella): 80%
- Reduction (Gallus gallus [39]): 100%
